For one test, the system named is Calf thymus DNA. The experiment in a line: Binding affinity to calf thymus DNA assessed as dissociation constant by fluorescence based analysis. Type of test: nucleic-acid assay, Bos taurus. In a few lines: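 Fluorescence titration: compound at 20 μM in PBS pH 7.4, calf thymus DNA added in 10 μM steps until emission plateaued (~60 μM). Excitation 345 nm, emission 350–650 nm. KD obtained by fitting a one-site total saturation binding model (nonspecific binding proportional to ligand). Triplicate independent samples.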

The test system of a further test is DNA. The experiment in a line: Induction of DNA (unknown origin) damage in PBS at pH 7.4 assessed as double strand breaks by measuring elimination of intact DNA at 10 uM irradiated with 480 nm 2.3 J/cm^2 light for 15 mins with 8 J/cm^2 UV irradiation for 5 mins by ethidium bromide staining based agarose gel electrophoresis. Type of test: nucleic-acid assay. To be noted: time 20.0 min. The method in brief:
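Plasmid dsDNA (70 ng pCMV-PARP1-3xFlag-WT, 7146 bp) in PBS pH 7.4 with compound at 10 μM. Illumination: 480 nm for 15 min (2.3 J cm⁻²), then UV 365 nm lamp for 5 min (8.0 J cm⁻²). Samples denatured, run on 1% agarose gel with ethidium bromide. n = 2.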

The next test deals with MCF7. The experiment in a line: Photocytotoxicity against human MCF7 cells assessed as cell death by measuring increase in green fluorescence at 4 uM incubated for 1 hr followed by washout and irradiated with 480 nm 2.3 J/cm^2 light for 15 mins with 48 J 780 nm 2P laser light for 30 seconds by cell viability imaging kit based assay. Type of test: functional. In a few lines: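 MCF7 cells given compound at 4 μM. Illuminated with 480 nm light (15 min, 2.3 J cm⁻²) plus 780 nm two-photon laser (30 s, 48 J). Stained 2 h later with a live/dead imaging kit: green dead-cell stain (EGFP filter), blue total-cell stain (DAPI filter). n = 3.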

The source made the active and inactive calls. The calls are words filed in the database; no cut-off is given here.

The Kd is the free concentration of one partner at which half of the binding sites on the other are occupied at equilibrium, for simple one-to-one binding. `CC1=CC(C)=[N+]2C1=C(COC(=O)/N=C(\N)c1ccc3c(Br)c(-c4ccc(C(=N)N)cc4)[nH]c3c1)c1c(C)cc(C)n1[B-]2(C)C`: the Kd in the test with Calf thymus DNA is 6 µM. The outcome in the test on DNA and with MCF7 was Active.

(Values after ChEMBL document CHEMBL5150073, “Photocaged DNA-Binding Photosensitizer Enables Photocontrol of Nuclear Entry for Dual-Targeted Photodynamic Therapy” (J Med Chem, 2022).)
